Ten compounds from ChEMBL document CHEMBL1144813, “4'-Methyl-4,5'-bithiazole-based correctors of defective delta F508-CFTR cellular processing” (Bioorg Med Chem Lett, 2008) can be followed below.

Holding throughout (type): cell-based
In test [1] the target is Cystic fibrosis transmembrane conductance regulator (Homo sapiens, UniProt P13569, F508DEL). Put plainly: Corrector activity at human CFTR deltaF508 mutant expressed in FRT cells assessed as iodide influx. To be noted: read-out: Kd. In outline:
(§1)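 FRT epithelial cells stably co-expressing human ΔF508-CFTR and halide sensor YFP-H148Q/I152L; grown 24 h at 37°C, then 20 h with compound. PBS wash, then forskolin 20 μM plus genistein 50 μM for 20 min. Fluorescence read 2 s baseline, then 12 s after iodide-substituted PBS addition; influx rate from exponential fit of final 11.5 s, normalized to initial fluorescence; DMSO vehicle negative control.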

The test system of test [2] is Cystic fibrosis transmembrane conductance regulator (Homo sapiens), P13569 [F508del]. Put plainly: Corrector activity at human CFTR deltaF508 mutant expressed in FRT cells assessed as iodide influx at 10 uM. An outline of the steps:
as §1

Test [3] has the same test system. Put plainly: Corrector activity at human CFTR deltaF508 mutant expressed in FRT cells assessed as iodide influx at 25 uM. An outline of the steps:
as §1

Active and inactive are the calls of the source. The calls are words filed in the database; no cut-off is given here.

Cystic fibrosis transmembrane conductance regulator (Homo sapiens), P13569 [F508del], sequence (P13569 as listed by the source): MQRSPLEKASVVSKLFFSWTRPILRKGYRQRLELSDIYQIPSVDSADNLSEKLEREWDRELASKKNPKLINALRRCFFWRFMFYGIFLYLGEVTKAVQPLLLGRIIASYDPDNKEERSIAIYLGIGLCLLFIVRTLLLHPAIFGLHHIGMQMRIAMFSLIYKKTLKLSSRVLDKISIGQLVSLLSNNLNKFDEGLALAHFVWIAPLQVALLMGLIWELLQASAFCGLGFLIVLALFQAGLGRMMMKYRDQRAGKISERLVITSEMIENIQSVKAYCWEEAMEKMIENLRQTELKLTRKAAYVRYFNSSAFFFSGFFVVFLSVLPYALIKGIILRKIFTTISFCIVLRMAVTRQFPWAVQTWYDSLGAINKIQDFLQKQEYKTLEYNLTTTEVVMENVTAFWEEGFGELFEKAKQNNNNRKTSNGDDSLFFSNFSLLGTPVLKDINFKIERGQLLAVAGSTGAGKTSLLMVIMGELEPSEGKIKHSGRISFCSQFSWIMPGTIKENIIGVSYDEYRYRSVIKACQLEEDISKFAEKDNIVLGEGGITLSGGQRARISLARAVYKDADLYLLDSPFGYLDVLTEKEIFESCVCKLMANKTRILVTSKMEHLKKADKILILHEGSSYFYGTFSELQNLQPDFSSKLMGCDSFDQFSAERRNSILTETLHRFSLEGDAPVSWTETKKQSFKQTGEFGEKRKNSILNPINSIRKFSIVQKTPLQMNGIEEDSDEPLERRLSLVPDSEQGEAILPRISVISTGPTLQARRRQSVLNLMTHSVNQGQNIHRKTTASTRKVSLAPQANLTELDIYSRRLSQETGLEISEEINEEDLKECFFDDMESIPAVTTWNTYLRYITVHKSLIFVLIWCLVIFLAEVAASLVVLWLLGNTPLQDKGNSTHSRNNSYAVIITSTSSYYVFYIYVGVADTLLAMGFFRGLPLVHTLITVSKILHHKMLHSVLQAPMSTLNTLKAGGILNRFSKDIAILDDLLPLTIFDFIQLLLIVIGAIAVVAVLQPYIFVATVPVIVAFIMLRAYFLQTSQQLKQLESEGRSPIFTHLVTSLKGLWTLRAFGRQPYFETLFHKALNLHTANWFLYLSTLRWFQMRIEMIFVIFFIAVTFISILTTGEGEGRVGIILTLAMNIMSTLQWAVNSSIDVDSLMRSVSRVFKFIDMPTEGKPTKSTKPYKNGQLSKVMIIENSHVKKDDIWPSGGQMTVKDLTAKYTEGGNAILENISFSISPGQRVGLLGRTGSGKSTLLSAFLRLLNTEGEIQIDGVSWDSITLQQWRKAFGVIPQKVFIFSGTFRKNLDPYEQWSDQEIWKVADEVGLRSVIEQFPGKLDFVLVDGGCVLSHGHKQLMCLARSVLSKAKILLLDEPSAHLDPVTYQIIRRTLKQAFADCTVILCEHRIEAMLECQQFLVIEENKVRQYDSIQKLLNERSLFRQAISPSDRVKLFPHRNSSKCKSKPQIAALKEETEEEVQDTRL
Cystic fibrosis transmembrane conductance regulator, sequence (P13569 as listed by the source): as above

For `COc1ccc(Cl)cc1Nc1nc(-c2sc(NC(=O)C(C)(C)C)nc2C)cs1`, the EC50 in test [1] was determined as 700 nM. The same measure, in the same setting: for `CCCCCCC(=O)Nc1nc(C)c(-c2csc(Nc3cc(OC)ccc3OC)n2)s1` the value was 1100 nM; for `Cc1nc(NC(=O)c2ccc([N+](=O)[O-])cc2)sc1-c1csc(Nc2ccc(Cl)cc2)n1`, 800 nM.

For the compound `CCOc1ccccc1Nc1nc(-c2sc(NC(=O)C(C)(C)C)nc2C)cs1`, in test [1], the EC50 came to 800 nM. For `Cc1nc(NC(=O)c2ccc(Cl)cc2)sc1-c1csc(Nc2ccc(Cl)cc2)n1`, the EC50 in test [1] was determined as 1100 nM. In the case of `COc1c(Cl)cccc1Nc1nc(-c2sc(NC(=O)c3ccccc3)nc2C)cs1`, the result in test [2] and in test [3] was Active.

For `Cc1nc(NC(=O)c2ccccc2)sc1-c1csc(Nc2cccc(Cl)c2Cl)n1`, the outcome in test [2] and in test [3] was Active.

Take `COc1ccc(OC)c(Nc2nc(-c3sc(NC(=O)c4ccc(Cl)cc4)nc3C)cs2)c1`: in test [1], the EC50 turned out to be 1100 nM. `COc1ccc(Cl)cc1Nc1nc(-c2sc(NC(=O)c3ccccc3)nc2C)cs1`: the result in test [2] and in test [3] was Active. In addition, the EC50 in test [1] came out at 900 nM. Regarding `Cc1ccc(Nc2nc(-c3sc(NC(=O)c4ccc(Cl)cc4)nc3C)cs2)cc1`, the EC50 in test [1] is 1100 nM.
